This is an account of results in ChEMBL document CHEMBL1145917, “Neurosteroid analogues. 9. Conformationally constrained pregnanes: structure-activity studies of 13,24-cyclo-18,21-dinorcholane analogues of the GABA modulatory and anesthetic steroids (3alpha,5alpha)- and (3alpha,5beta)-3-hydroxypregnan-20-one” (J Med Chem, 2003).

The term IC50 denotes the concentration needed to halve the response being measured. Read a high IC50 as weaker potency.

The nature of assay [1]: Hill coefficient for loss of righting response. In kind it is functional. The procedure, abridged:
(§1)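 Groups of 10 early pre-limb-bud X. laevis tadpoles were placed in 100 mL oxygenated Ringer's containing compound at various concentrations. Compound came from a 10 mM DMSO stock, about 0.1% DMSO final. Loss of righting and loss of swimming responses were scored. EC50 and Hill coefficient n were taken from a Hill equation fit.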

Assay [2] has as its target T1, GABA-A receptor; alpha-1/beta-2/gamma-2 (Rattus norvegicus) (UniProt P18508+P62813+P63138). Put plainly: In vitro current effect against rat GABA receptor alpha-1-beta-2-gamma-2 subunits expressed in Xenopus laevis oocytes at 1 uM (ratio +/- compound). Type of assay: cell-based. The conditions noted are these: Oocyte. The procedure, abridged:
(§2)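 Two-electrode voltage clamp at -70 mV, 2–5 days after injecting rat α1, β2 and γ2L cRNA (20–40 ng total, equal parts) into defolliculated stage V–VI oocytes held at 18 °C in ND96. Compound was co-applied with 2 μM GABA for 20 s and peak current measured. Value is the ratio of current with/without compound, from at least four oocytes.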

The nature of assay [3]: Loss of swimming behavior in Xenopus laevis tadpole. In kind it is functional, frog. The conditions noted are these: Amphibia, read-out: ED50 (the source's name). The procedure, abridged:
as §1

For assay [4], the target named is GABA-A receptor; anion channel. Put plainly: Non-competitive displacement of [35S]TBPS from picrotoxin binding site found in heterogeneous Gamma-aminobutyric acid A receptor in rat brain membranes. In kind it is cell membranes. The method in brief: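 Rat brain membranes (washed P2, 0.5 mg/mL final protein) incubated 2 h at room temperature with 5 μM GABA, 2 nM [35S]TBPS and steroid from DMSO (final 1 nM–10 μM) in 200 mM NaCl/50 mM potassium phosphate, pH 7.4. Nonspecific binding defined with 200 μM picrotoxinin. Filtration, scintillation counting, Hill fit for IC50. Triplicate points, two or three curves per steroid.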

The nature of assay [5]: Hill coefficient for displacement of [35S]TBPS. In kind it is functional. The method in brief: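 Rat brain membrane P2 fraction washed three times in 200 mM NaCl / 50 mM potassium phosphate, pH 7.4. Assay used 0.5 mg/mL protein, 5 μM GABA, 2 nM [35S]TBPS and steroid at 1 nM–10 μM final (0.5% DMSO), 2 h at room temperature, then filtration and scintillation counting. Nonspecific binding was taken with 200 μM picrotoxinin. Triplicate points, 2–3 curves per steroid; Hill equation fit gives n.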
For orientation: Displacement assays read how much labelled ligand stays bound in the presence of the test substance.

Assay [6] has as its target T1, GABA-A receptor; alpha-1/beta-2/gamma-2 (Rattus norvegicus). Put plainly: In vitro current effect against rat GABA receptor alpha-1-beta-2-gamma-2 subunits expressed in Xenopus laevis oocytes at 10 uM (ratio +/- compound). In kind it is cell-based. The conditions noted are these: Oocyte. The procedure, abridged: as §2
The target is the same in assay [7]. Put plainly: In vitro current effect against rat GABA receptor alpha-1-beta-2-gamma-2 subunits expressed in Xenopus laevis oocytes at 0.1 uM (ratio +/- compound). The conditions noted are these: Oocyte. Type of assay: cell-based. The method in brief:
as §2

Assay [8] in a line: Loss of righting reflex in Xenopus laevis tadpole. Type of assay: functional, frog. The conditions noted are these: Amphibia, read-out: ED50 (the source's name). The procedure, abridged: as §1
Assay [9] addresses T1, GABA-A receptor; alpha-1/beta-2/gamma-2 (Rattus norvegicus). Put plainly: In vitro direct current effect against rat GABA receptor alpha-1-beta-2-gamma-2 subunits expressed in Xenopus laevis oocytes at 10 uM (ratio +/- compound, without GABA). The conditions noted are these: Oocyte. Type of assay: cell-based. The method in brief:
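Same oocyte α1β2γ2L voltage-clamp setup at -70 mV, with peak current over 20 s applications. Compound was applied at 10 μM without GABA. Directly gated current is expressed as a ratio to the current evoked by 2 μM GABA, from at least four oocytes.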

Assay [10] can be described thus: Hill coefficient for loss of swimming response. Type of assay: functional. The method in brief:
as §1

Turning to `C[C@]12CC[C@@H](O)C[C@H]1CC[C@H]1[C@@H]3CCC4C=CC(=O)C[C@@]43CC[C@@H]12` (stereo partly drawn), the nHill in assay [1] was -16.6; in assay [5] it was 0.64; in [10] it was -22.1. Moreover, the Ratio in assay [2] is 1.83; in [6], 4.5; in [7] it was 1.07; in assay [9], -0.02. The EC50 in assay [3] is 2720 nM; in [8], 1050 nM. This compound registered a half-inhibitory concentration (IC50) in assay [4] of 268 nM.
Turning to `C[C@]12CC[C@@H](O)C[C@H]1CC[C@@H]1[C@@H]2CC[C@]23C(=O)CCCC2CC[C@@H]13` (stereo partly drawn), the nHill was -4.97 in [1], 0.95 in assay [5] and -18.2 in [10]. The Ratio in assay [2] is 3.45; in [6], 10.4; in [7], 1.26; in [9], 0.04. The values for the EC50 in assay [3] and in [8] were 890 nM and 40 nM, respectively. Also, in assay [4], the IC50 was determined as 329 nM.
Turning to `C[C@]12CC[C@@H](O)C[C@@H]1CC[C@H]1[C@@H]3CCC4CC(=O)CC[C@@]43CC[C@@H]12` (stereo partly drawn), the values for the nHill in assay [1] and in assay [5] were -2.02 and 0.95, respectively. Moreover, the Ratio in [2] was 1.61; in assay [6] it was 2.93; in [7] it was 1.3; in assay [9], 0.06. In addition, the IC50 in [4] turned out to be 1440 nM. In addition, the EC50 in [8] worked out at 2370 nM.
As for `C[C@]12CC[C@@H](O)C[C@@H]1CC[C@@H]1[C@@H]2CC[C@]23C(=O)CCCC2CC[C@@H]13` (stereo partly drawn), the nHill is -1.75 in assay [1], 1.01 in [5] and -36.5 in [10]. Moreover, the Ratio in [2] came out at 3.05; in [6], 10.7; in assay [7], 1.22; in assay [9], 0.39. Moreover, the EC50 in assay [3] worked out at 1730 nM; in [8], 320 nM. This compound also returned a half-inhibitory concentration (IC50) in assay [4] of 301 nM.
For the compound `C[C@]12CC[C@@H](O)C[C@H]1CC[C@@H]1[C@@H]2CC[C@]23C(=O)C=CC[C@H]2CC[C@@H]13`, the nHill in assay [1] was -4.97; in assay [5], 0.9; in assay [10] it was -18.6. The Ratio in [2] came out at 3.15; in assay [6], 21.4; in [7] it was 1.36; in assay [9], 0.2. In addition, the EC50 was found to be 1000 nM in assay [3] and 400 nM in [8]. The compound also yielded an IC50 in assay [4] of 105 nM.
Consider `CC(=O)[C@H]1CC[C@H]2[C@@H]3CC[C@H]4C[C@H](O)CC[C@]4(C)[C@H]3CC[C@]12C` [BREXANOLONE], for which the nHill in assay [1] was -1.83; in [5], 0.89; in [10], -7.5. In addition, the Ratio was 3.89 in assay [2], 9.65 in [6], 1.26 in assay [7] and 0.37 in assay [9]. Also, the EC50 in assay [3] is 5500 nM; in assay [8], 420 nM.
Regarding `C[C@]12CC[C@@H](O)C[C@@H]1CC[C@H]1C3CCC4C(=O)C=CC[C@@]43CC[C@@H]12` (single isomer, unassigned), the nHill in assay [1] was -2.79; in assay [5], 1.17. For the same compound, the Ratio turned out to be 5.87 in [2], 9.07 in [6], 1.49 in assay [7] and 0.72 in assay [9]. This compound had a half-maximal inhibitory concentration (IC50) in [4] of 373 nM. Moreover, the EC50 in assay [8] stood at 3380 nM.
On to `C[C@]12CC[C@@H](O)C[C@H]1CC[C@H]1[C@@H]3CCC4C(=O)CCC[C@@]43CC[C@@H]12` (stereo partly drawn), for which the values for the nHill in assay [1], in assay [5] and in assay [10] were -1.23, 1.36 and -33.5, respectively. Also, the Ratio was 1.12 in [2], 1.51 in assay [6], 0.93 in assay [7] and -0.25 in [9]. Moreover, the EC50 in [3] was 5480 nM; in assay [8] it was 940 nM. The IC50 in [4] stood at 1780 nM.
On to `C[C@]12CC[C@@H](O)C[C@@H]1CC[C@@H]1[C@@H]2CC[C@]23C=CC(=O)C[C@H]2CC[C@@H]13`, for which the nHill in assay [1] was -1.57; in assay [5], 1; in assay [10], -33.5. The Ratio in [2] was 1.54; in [6] it was 5.07; in assay [7] it was 1.12; in assay [9], -0.04. The EC50 in assay [3] was determined as 5480 nM; in assay [8], 730 nM. Besides, the half-maximal inhibitory concentration (IC50) in [4] is 1260 nM.
Regarding `C[C@]12CC[C@@H](O)C[C@H]1CC[C@H]1[C@@H]3CCC4CC(=O)CC[C@@]43CC[C@@H]12` (stereo partly drawn), the figures for the nHill in [1], in [5] and in [10] were -1.86, 0.73 and -18.7, respectively. Moreover, the Ratio was 1.11 in assay [2], 2.65 in assay [6], 0.97 in assay [7] and -0.1 in [9]. The EC50 is 9430 nM in [3] and 2470 nM in [8]. The compound further had a 50% inhibitory concentration (IC50) in assay [4] of 3230 nM.
As to `C[C@]12CC[C@@H](O)C[C@@H]1CC[C@@H]1[C@@H]2CC[C@]23C(=O)C=CC[C@H]2CC[C@@H]13`, the Ratio in [2] was 8.33; in assay [6], 9.45; in [7], 1.98; in assay [9] it was 0.07. Also, the EC50 in assay [3] is 2660 nM; in [8] it was 1200 nM. This compound also gave an IC50 in assay [4] of 197 nM. Besides, the nHill in assay [5] is 1.03; in assay [10] it was -24.2.
For the compound `C[C@]12CC[C@@H](O)C[C@H]1CC[C@H]1[C@@H]3CCC4CCC(=O)C[C@@]43CC[C@@H]12` (stereo partly drawn), the nHill is -3.02 in assay [1], 0.89 in assay [5] and -17.5 in [10]. Also, the Ratio in [2] was determined as 1.03; in [6] it was 3.17; in [7] it was 0.97; in assay [9] it was 0.01. Also, the EC50 in [3] was 3550 nM; in assay [8], 1440 nM. Besides, the IC50 in assay [4] came to 899 nM.
As for `C[C@]12CC[C@@H](O)C[C@@H]1CC[C@H]1[C@@H]3CCC4C(=O)CCC[C@@]43CC[C@@H]12` (stereo partly drawn), the nHill in assay [1] was -2.51; in [5], 0.84; in [10] it was -33.5. Moreover, the Ratio in assay [2] was 1.44; in assay [6], 2.28; in assay [7] it was 1.01; in assay [9], 0. Also, the EC50 in [3] came out at 5450 nM; in assay [8], 1360 nM. In [4], this compound showed an IC50 of 514 nM.
Consider `CC(=O)[C@H]1CC[C@H]2[C@@H]3CC[C@@H]4C[C@H](O)CC[C@]4(C)[C@H]3CC[C@]12C` [ELTANOLONE], for which the figures for the nHill in assay [1], in assay [5] and in [10] were -1.54, 0.57 and -6.93, respectively. Besides, the Ratio turned out to be 2.82 in [2], 9.77 in [6], 1.2 in assay [7] and 0.06 in [9]. Also, the EC50 in assay [3] turned out to be 300 nM; in [8], 63 nM.
